The source of these data is ChEMBL document CHEMBL5154665, “Design, synthesis, biochemical evaluation, radiolabeling and in vivo imaging with high affinity class-IIa histone deacetylase inhibitor for molecular imaging and targeted therapy” (Eur J Med Chem, 2022).

Test [1] in a line: Inhibition of HDAC class 2a in human PANC-1 cells using TFA-lysine as fluorogenic substrate by fluorescence microplate reader assay. The class given is cell-based.
Test [2] can be described thus: Inhibition of HDAC class 2a in human HT-29 cells using Boc-Lys-TFA as substrate incubated for 3 hrs by microplate reader assay. The note with it: HT-29, 3 h. The test is classed as cell-based.
For a further test, the target named is Histone deacetylase 1 (Homo sapiens, UniProt Q13547). Description: Inhibition of recombinant human HDAC1 using fluorogenic substrate by fluorescence microplate reader assay. A digest of the protocol: (§1)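 Recombinant human HDAC isoforms were tested at 9 inhibitor dilutions in commercial fluorogenic enzyme kits, per the manufacturer's protocol. For class IIa enzymes, deacetylation of a TFA-lysine substrate lets trypsin release a fluorophore, read on a microplate reader. IC50 came from a nonlinear fit of % HDAC activity inhibition against compound concentration.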

In test [3] the target is T1, Class 1 histone deacetylase (Homo sapiens, UniProt Q13547+O15379+Q92769+Q9BY41). Briefly: Inhibition of HDAC class 1 in human THP-1 cells using TFA-lysine as fluorogenic substrate by fluorescence microplate reader assay. The class given is cell-based.
Test [4] can be described thus: Inhibition of HDAC class 2b in human THP-1 cells using TFA-lysine as fluorogenic substrate by fluorescence microplate reader assay. The test is classed as cell-based.
Test [5] is described as follows: Inhibition of HDAC class 2b in human HT-29 cells using Boc-Lys-Ac as substrate incubated for 3 hrs by microplate reader assay. The test is classed as cell-based. The note with it: HT-29, 3 h.
The target of test [6] is T2, Protein deacetylase HDAC6 (Homo sapiens, UniProt Q9UBN7).
T2 sequence (Q9UBN7 whole entry): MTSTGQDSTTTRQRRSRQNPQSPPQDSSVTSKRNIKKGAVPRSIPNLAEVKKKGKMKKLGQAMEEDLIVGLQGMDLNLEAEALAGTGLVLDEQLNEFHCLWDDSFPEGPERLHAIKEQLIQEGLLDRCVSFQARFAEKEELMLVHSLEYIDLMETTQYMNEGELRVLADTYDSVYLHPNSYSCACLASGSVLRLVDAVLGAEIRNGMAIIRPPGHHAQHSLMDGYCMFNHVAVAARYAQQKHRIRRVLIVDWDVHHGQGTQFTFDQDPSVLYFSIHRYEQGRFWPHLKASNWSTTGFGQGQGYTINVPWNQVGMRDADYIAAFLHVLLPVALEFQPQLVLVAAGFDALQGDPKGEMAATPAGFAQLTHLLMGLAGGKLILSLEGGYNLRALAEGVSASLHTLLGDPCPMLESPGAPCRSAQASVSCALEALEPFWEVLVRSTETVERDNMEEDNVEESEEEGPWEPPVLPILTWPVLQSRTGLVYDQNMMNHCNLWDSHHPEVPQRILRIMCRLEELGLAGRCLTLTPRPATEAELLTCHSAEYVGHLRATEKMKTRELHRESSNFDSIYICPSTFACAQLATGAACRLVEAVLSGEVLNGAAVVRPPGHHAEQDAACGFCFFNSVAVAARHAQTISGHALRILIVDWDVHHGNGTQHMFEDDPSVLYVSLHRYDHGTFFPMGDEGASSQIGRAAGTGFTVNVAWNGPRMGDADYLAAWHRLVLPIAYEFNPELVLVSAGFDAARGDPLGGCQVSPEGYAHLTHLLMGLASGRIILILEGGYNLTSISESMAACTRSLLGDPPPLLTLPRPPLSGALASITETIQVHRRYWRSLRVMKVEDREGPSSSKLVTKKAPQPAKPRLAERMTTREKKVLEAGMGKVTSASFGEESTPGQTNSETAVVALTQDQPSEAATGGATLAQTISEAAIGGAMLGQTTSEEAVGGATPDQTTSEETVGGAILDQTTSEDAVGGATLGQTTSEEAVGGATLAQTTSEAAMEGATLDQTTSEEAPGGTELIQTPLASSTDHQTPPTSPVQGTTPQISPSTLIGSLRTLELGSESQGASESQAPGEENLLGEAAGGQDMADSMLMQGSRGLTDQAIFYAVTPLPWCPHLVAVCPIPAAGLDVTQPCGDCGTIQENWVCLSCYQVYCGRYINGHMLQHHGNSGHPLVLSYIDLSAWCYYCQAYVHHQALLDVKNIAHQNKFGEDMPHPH
Description: Inhibition of recombinant human HDAC6 using fluorogenic substrate by fluorescence microplate reader assay. An outline of the steps:
as §1

Another test has as its target Histone deacetylase 2 (Homo sapiens, UniProt Q92769). Briefly: Inhibition of recombinant human HDAC2 using fluorogenic substrate by fluorescence microplate reader assay. A digest of the protocol: as §1
Test [7] is described as follows: Inhibition of HDAC class 2a in human THP-1 cells using TFA-lysine as fluorogenic substrate by fluorescence microplate reader assay. The class given is cell-based.
The nature of test [8]: Inhibition of HDAC class 2b in human L3.6pl cells using TFA-lysine as fluorogenic substrate by fluorescence microplate reader assay. The test is classed as cell-based.
Test [9] in a line: Inhibition of HDAC class 2a in human HT-29 cells using TFA-lysine as fluorogenic substrate by fluorescence microplate reader assay. The test is classed as cell-based. A digest of the protocol:
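HT-29 cells were plated at 200,000 cells/well in RPMI without phenol red with 0.1% FBS, with 100 µM Boc-Lys-TFA for class IIa or 200 µM Boc-Lys-Ac for class I/IIb. Compounds ran as an 11-point curve (5% final DMSO), with 5 µM trichostatin A as the positive control. Incubation was 3 h at 37 °C, then trypsin developer with Tween 80 for 1 h to lyse cells and release fluorophore.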

The next test addresses Histone deacetylase 3 (Homo sapiens, UniProt O15379). Description: Inhibition of recombinant human HDAC3 using fluorogenic substrate by fluorescence microplate reader assay. An outline of the steps:
as §1

Test [10] addresses T3, Polyamine deacetylase HDAC10 (Homo sapiens, UniProt Q969S8).
T3 sequence (Q969S8 whole entry): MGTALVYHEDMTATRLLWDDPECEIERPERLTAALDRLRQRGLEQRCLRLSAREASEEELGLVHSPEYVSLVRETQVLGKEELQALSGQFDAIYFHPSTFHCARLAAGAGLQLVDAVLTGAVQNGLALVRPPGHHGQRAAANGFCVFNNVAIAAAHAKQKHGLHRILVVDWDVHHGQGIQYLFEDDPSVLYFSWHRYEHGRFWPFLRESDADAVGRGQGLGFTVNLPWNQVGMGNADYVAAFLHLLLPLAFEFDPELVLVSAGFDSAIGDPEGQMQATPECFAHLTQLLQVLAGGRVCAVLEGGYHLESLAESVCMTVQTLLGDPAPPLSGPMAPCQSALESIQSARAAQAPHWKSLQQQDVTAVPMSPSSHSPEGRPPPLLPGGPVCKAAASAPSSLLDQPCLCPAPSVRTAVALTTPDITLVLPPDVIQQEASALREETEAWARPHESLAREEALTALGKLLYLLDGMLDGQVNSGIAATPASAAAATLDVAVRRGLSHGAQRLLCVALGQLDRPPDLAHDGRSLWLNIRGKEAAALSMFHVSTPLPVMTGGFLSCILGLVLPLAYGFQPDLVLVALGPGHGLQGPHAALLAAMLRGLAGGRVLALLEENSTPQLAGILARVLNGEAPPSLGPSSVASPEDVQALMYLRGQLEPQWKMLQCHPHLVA
Briefly: Inhibition of recombinant human HDAC10 using fluorogenic substrate by fluorescence microplate reader assay. An outline of the steps: as §1

Test [11] deals with T1, Class 1 histone deacetylase. Briefly: Inhibition of HDAC class 1 in human L3.6pl cells using TFA-lysine as fluorogenic substrate by fluorescence microplate reader assay. The test is classed as cell-based.

Histone deacetylase 3, sequence (O15379 whole entry): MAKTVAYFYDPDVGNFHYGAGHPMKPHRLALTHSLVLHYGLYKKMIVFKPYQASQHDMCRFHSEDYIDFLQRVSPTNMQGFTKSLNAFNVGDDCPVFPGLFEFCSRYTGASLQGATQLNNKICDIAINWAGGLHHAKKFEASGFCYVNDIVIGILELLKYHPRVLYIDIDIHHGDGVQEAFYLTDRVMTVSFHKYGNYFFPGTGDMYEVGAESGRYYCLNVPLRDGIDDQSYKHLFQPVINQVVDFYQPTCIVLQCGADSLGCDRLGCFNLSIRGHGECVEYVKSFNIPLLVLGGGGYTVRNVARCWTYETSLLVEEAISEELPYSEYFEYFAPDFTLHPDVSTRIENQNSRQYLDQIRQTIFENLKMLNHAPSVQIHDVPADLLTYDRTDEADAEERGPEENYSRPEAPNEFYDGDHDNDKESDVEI
Histone deacetylase 1, sequence (Q13547 whole entry, canonical isoform): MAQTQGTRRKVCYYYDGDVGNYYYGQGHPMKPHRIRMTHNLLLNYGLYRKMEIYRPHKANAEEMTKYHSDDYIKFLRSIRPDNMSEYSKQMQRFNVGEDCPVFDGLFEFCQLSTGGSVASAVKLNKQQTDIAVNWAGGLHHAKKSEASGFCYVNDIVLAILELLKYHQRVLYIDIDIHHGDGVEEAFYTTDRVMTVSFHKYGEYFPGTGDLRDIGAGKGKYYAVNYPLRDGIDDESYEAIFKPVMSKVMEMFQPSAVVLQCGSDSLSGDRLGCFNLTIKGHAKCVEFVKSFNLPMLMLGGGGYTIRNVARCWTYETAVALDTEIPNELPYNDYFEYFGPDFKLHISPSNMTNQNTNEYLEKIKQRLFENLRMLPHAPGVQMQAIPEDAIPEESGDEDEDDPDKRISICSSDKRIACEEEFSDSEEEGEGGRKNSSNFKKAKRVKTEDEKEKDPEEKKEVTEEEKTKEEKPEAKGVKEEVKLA
Histone deacetylase 2, sequence (Q92769 whole entry): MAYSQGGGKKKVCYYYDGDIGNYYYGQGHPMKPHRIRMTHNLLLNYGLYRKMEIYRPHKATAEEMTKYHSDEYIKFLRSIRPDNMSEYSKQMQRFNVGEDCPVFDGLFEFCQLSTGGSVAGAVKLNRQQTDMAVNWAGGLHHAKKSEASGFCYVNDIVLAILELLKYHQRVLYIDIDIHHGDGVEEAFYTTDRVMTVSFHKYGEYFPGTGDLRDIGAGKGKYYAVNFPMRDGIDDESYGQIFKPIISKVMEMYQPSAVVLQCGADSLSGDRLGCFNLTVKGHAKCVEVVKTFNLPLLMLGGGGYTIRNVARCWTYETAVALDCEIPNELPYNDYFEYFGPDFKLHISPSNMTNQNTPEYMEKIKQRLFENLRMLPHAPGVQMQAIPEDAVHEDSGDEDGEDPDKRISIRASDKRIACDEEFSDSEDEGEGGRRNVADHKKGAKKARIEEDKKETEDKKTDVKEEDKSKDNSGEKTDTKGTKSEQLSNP

One may read the IC50 as the concentration at which inhibition is half-maximal. Regarding `CC(C)(CNC(=O)c1cccc(-c2noc(C(F)(F)F)n2)c1)c1coc(-c2ccccc2)n1`, the half-inhibitory concentration (IC50) in test [1] is 0.888 µM; in test [2], 1 µM; at Histone deacetylase 1, greater than 5 µM; in test [3], greater than 5 µM; in [4], greater than 5 µM; in test [5], greater than 50 µM. The half-inhibitory concentration (IC50) in test [6] is greater than 5 µM; on Histone deacetylase 2, greater than 5 µM; in [7] it was 0.887 µM; in [8], greater than 5 µM; in test [9], 1 µM; at Histone deacetylase 3, greater than 5 µM. The IC50 in test [10] and in test [11] was greater than 5 µM in each case.
